A selection: hits, their analogues and other compounds. The true share with any hit is near 1.3%.
LYPLA2 inh = LYPLA2 inhibitors, primary screen, counter-screen for PME1 inhibitor project, biochemical, fluorescence polarization, FP-Rh probe ABPP; Acyl-protein thioesterase 2 (Homo sapiens), O95372; recombinant LYPLA2; inhibition, % at 5.9 µM; 0.38% of 320,000 active;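 active means inhibition above the screen-wide mean plus 3 SD, limit set per campaign, cut at about 26% in these data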;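 further: 0% = LYPLA2 with DMSO and 100% = wells lacking LYPLA2 enzyme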
Fam108B counter = mouse Fam108B serine hydrolase inhibitors, primary screen, counter-screen for RBBP9 inhibitor project, biochemical, fluorescence polarization; recombinant Fam108B, FP-Rh probe fluorescence polarization; inhibition, % at 9.51 µM; 0.33% of 300,000 active; AID 1947, 2009;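 active means inhibition above the screen mean inhibition plus 3 SD, computed separately per campaign, cut at about 18% in these data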;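 further: inhibitors lower polarization as less probe binds the enzyme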
PME-1 inh = PME-1 inhibitors via competitive probe labeling, primary screen, biochemical, fluorescence polarization, FP-Rh probe, HTS | Protein phosphatase methylesterase 1 (Homo sapiens), Q9Y570 | recombinant PME-1 | inhibition, % at 5.9 µM | 0.53% of 320,000 active;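 active means inhibition above the campaign mean of all compounds plus 3 SD, cut at about 26% in these data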;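 further: competitive labeling of PME-1 active site by serine hydrolase directed probe; 0% = PME-1 with DMSO and 100% = wells lacking PME-1 enzyme; inhibitors block probe labeling so polarization falls and inhibition rises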
PAD4 FP inh = human PAD4 inhibitors, primary screen, biochemical, fluorescence polarization, 1536-well format; Protein-arginine deiminase type-4 (Homo sapiens), Q9UM07; recombinant PAD4, RCA probe fluorescence polarization; inhibition, % at 6.36 µM; 0.41% of 330,000 active;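 active means percent inhibition above a cutoff equal to the mean of all tested compounds plus 3 SD, cut at about 15% in these data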;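 further: 0% = PAD4 with RCA probe and DMSO and 100% = probe without PAD4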
LYPLA1 counter = LYPLA1 inhibitors, primary screen, counter-screen for PME1 inhibitor project, biochemical, fluorescence polarization, FP-Rh probe ABPP; 0.16% of 320,000 active; inhibition, % at 5.9 µM; Acyl-protein thioesterase 1 (Homo sapiens), O75608; recombinant LYPLA1;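 active means inhibition above the mean of all tested compounds plus 3 SD, set per campaign, cut at about 14% in these data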;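 further: inhibitors block serine hydrolase probe labeling of LYPLA1 so polarization falls; 0% = enzyme with DMSO and 100% = wells lacking LYPLA1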
Target sequence (O75608 whole entry, looked up): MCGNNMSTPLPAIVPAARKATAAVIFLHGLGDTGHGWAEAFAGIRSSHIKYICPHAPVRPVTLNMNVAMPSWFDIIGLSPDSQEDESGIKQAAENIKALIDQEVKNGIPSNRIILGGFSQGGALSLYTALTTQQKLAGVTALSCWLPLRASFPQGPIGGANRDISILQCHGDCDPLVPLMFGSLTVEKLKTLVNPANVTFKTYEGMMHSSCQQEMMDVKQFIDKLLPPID
RBBP9 inh = human RBBP9 inhibitors, primary screen, biochemical, fluorescence polarization, FP-Rh probe, HTS. Serine hydrolase RBBP9 (Homo sapiens), O75884. recombinant RBBP9. inhibition, % at 7.94 µM. 0.2% of 220,000 active. AID 1515, 2009;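 active means inhibition above the campaign mean of all tested compounds plus 3 SD, cut at about 14% in these data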;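 further: plate controls were DMSO wells with RBBP9 for no effect and wells lacking RBBP9 protein for full effect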
Target sequence (O75884 whole entry, looked up): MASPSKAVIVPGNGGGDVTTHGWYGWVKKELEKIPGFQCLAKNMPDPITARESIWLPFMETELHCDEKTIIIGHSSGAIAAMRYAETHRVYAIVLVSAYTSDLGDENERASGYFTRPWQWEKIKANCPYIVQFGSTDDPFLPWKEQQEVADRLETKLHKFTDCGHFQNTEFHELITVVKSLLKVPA
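Test system – recombinant human RBBP9 · Input – RBBP9 2.5 µM in dispensing solution, pre-mixing · Medium – Tris buffer pH 8.0, NaCl, Pluronic · Schedule – preincubation 30 min plus labeling 45 min at 25 °C · Measured by – fluorescence polarization · Measure – % inhibition · Controls – DMSO and no-protein wells · Replicates – one well per compound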
* marks the source's active call; other numbers are inactive results; x = no result shown.

SMILES	LYPLA2 inh	Fam108B counter	PME-1 inh	PAD4 FP inh	LYPLA1 counter	RBBP9 inh
CCOC(=O)C1=C2NC(=O)c3ccccc3N2C(=O)C1	-4	0	-1	-2	0	-1
Cc1ccc(NC(=O)c2ccco2)c(NC(=O)Cc2cccs2)c1	-4	2	6	-2	2	-2
Cc1ccc(S(=O)(=O)N2CCCN(C(=O)c3cc4ccccc4[nH]3)CC2)cc1	7	-7	-6	-5	1	x
C=CCn1c(=O)[nH]c2nc3cc(N=CN(C)C)c(C)cc3nc2c1=O	-1	3	-6	3	-3	-4
CN(C)c1ccc(N=Cc2ccco2)cc1	2	1	6	21*	-3	3
Oc1ccccc1/C=N/Nc1nc2ccccc2o1	0	5	21	2	0	-5
C=CCOc1c(OC)cc(/C=N/Nc2cccc(C(=O)O)c2)c(Br)c1Br	12	25*	46*	-3	6	-3
O=C1c2cccc(O)c2C(=O)c2c(O)cccc21	0	4	7	-4	7	-4
Cc1ccc(Nc2nnc(-c3ccc(N4CCOCC4)c([N+](=O)[O-])c3)c3ccccc23)cc1	-15	5	48*	0	-11	-7
COc1ccc(C(=O)NN2C(=O)C3CCC(C)(C2=O)C3(C)C)cc1 (stereo not drawn)	6	3	1	0	4	-8
Cc1cc(NC(=O)CSc2nc3ccccc3c(=O)n2C2CCCC2)no1	-3	1	27*	2	-3	-9
CCN(CC)S(=O)(=O)c1cccc(-c2nnc(SCCCC(=O)c3ccccc3)o2)c1	-3	-8	2	1	2	-17
CCCCOC(=O)c1ccc(NC(=O)Nc2ccc(OC)c(OC)c2)cc1	-5	14	40*	0	-11	-5
N#CCSc1nc2c(cc1C#N)CCCCCC2	-5	-2	44*	1	0	-3
CC(C)(C)c1ccc(OCC(=O)NNC(=S)NC(=O)c2ccccc2[N+](=O)[O-])c(Br)c1	27*	3	2	-7	4	-9
O=C(Nc1ccccc1)c1ccccc1NC(=O)[C@H]1CCCC[C@H]1C(=O)O	4	0	-1	-4	2	x
CC1SC(C)C(=O)N(CC(=O)NCc2ccc(F)cc2)C1=O (stereo not drawn)	-1	1	2	2	-1	-7
O=C(Nc1ccc(F)cc1)C1CCC(CNc2c(N3CCCCC3)c(=O)c2=O)CC1 (stereo not drawn)	2	4	1	2	4	-5
O=[N+]([O-])c1ccc(N2CCN(Cc3cccc([N+](=O)[O-])c3)CC2)cc1	11	1	2	-4	-1	x
Oc1ccc(/C=N/Nc2ccnc3cc(Cl)ccc23)c(O)c1	3	4	27*	-4	-2	13
CCCN1CNC(=S)N(CC2CCCO2)C1 (stereo not drawn)	-4	0	-6	-6	-1	2
CCOc1ccc(NC(=O)CN2C(=O)COc3ccc(Cl)cc32)cc1	-2	-1	2	-1	0	-10
C/C(=N\NC(=O)c1ccc(N/N=C(\C)c2ccc(O)cc2)cc1)c1ccc(O)cc1	3	16	28*	-1	-7	2
CCc1nnc(N/N=C/c2cc(Br)c(O)cc2O)n1N	5	4	-3	37*	0	x
CN(C)C=Nc1ccccc1C1C=NNC1=O (stereo not drawn)	-2	1	28*	-9	-3	2
SMILES	LYPLA2 inh	Fam108B counter	PME-1 inh	PAD4 FP inh	LYPLA1 counter	RBBP9 inh
CC(C)c1nnc(N2C(=O)C(O)=C(C(=O)c3cccs3)C2c2ccccc2)s1 (stereo not drawn)	x	x	x	x	x	-17
CC1(C)CC(=O)C2=C(C1)N(CCN1CCOCC1)C1=C(C(=O)CC(C)(C)C1)C2c1cccc(F)c1	-2	-1	28*	3	2	-5
Oc1ccc(/C=C/c2ccc3ccccc3n2)cc1	1	6	28*	4	6	1
CCS(=O)(=O)c1ccc2c(c1)N(S(C)(=O)=O)CC(C(=O)NN)O2 (stereo not drawn)	-1	-4	-3	1	0	-4
COc1ccc(N2Cc3ccc(C(=O)N/N=C\c4ccc(O)cc4O)cc3C2)cc1	31*	50*	48*	-8	-8	x
Cc1ccc(NC(=O)CN2C(=O)N/C(=C/c3cc(C)n(-c4ccc(C(=O)O)cc4)c3C)C2=O)cc1	x	x	x	x	x	2
CSc1cccc(CN2CCC(n3nccc3NC(=O)C3CC3)CC2)c1	-4	-3	-7	0	2	x
O=S(=O)(Nc1ccc(N=Nc2ccc(O)c3ccccc23)cc1)c1ccccc1	7	15	39*	-17	-14	4
Nc1c(C(=O)Nc2cccc(C(=O)O)c2)sc2nc3c(cc12)CCCC3	1	5	26*	0	-2	x
CN(C)S(=O)(=O)c1ccccc1N=C=S	x	x	x	x	x	16*
Cn1c(=N)n(CC(=O)c2ccc(Br)cc2)c2ccccc21	1	17	32*	1	1	x
Cc1nn(-c2ccccc2)c2c1C(c1cccs1)C(C#N)=C(N)O2 (stereo not drawn)	-2	0	2	6	-4	4
C[C@H](NC(N)=O)C(=O)Nc1ccc(N2CCOCC2)c(S(=O)(=O)Nc2ccc(Cl)cc2)c1	-3	x	1	2	-5	x
Cc1ccc(S(=O)(=O)c2ccccc2)cc1S	-8	-3	-6	36*	-3	-5
O=[N+]([O-])c1c(NCCCO)cc(SCc2ccco2)c2nonc12	5	7	-2	6	-4	1
Cc1cccc(N(C(=O)c2snc(C(N)=O)c2N)C(C(=O)NCC2CCCO2)c2c[nH]c3ccccc23)c1 (stereo not drawn)	0	1	-8	3	-6	x
CC1=CC2=C(OC1N(C)C)c1cccc3cccc(c13)C2=O (stereo not drawn)	8	10	24	18*	6	-2
COc1cc(OC)cc(-c2nnc(Sc3ccc(C=O)cc3[N+](=O)[O-])o2)c1	10	14	5	26*	-1	-5
CCOc1ccccc1N1C(=O)CC(Nc2ccc(N3CCOCC3)cc2)C1=O (stereo not drawn)	8	1	-1	19*	0	0
O=C(CSCC(=O)Nc1ccccc1)N/N=C/c1c(O)ccc2ccccc12	-8	5	-1	-1	-12	8
Cn1c(=O)c2c(nc(Br)n2Cc2nnc(N)s2)n(C)c1=O	2	-8	-3	-3	1	5
N#Cc1cc2c(nc1SCC(=O)O)CCCC2	1	1	2	-2	-2	-4
COc1ccc(CC(NC(C)=O)C(=O)NC2CCN(S(=O)(=O)c3ccc(NC(C)=O)cc3)CC2)c(OC)c1 (stereo not drawn)	-8	-2	-2	2	-1	x

Bioassay records (PubChem)
